From ChEMBL document CHEMBL1125894, “Dual-action cephalosporins: cephalosporin 3'-quaternary ammonium quinolones” (1991)
≈ marks a conversion by molar mass, not a printed value.

Tests used:
Escherichia coli [1] = test: Antibacterial activity against Escherichia coli DC-O; assay type: functional
How it was run: (§1)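 Serial 2-fold dilutions in the NCCLS broth microdilution method for aerobic nonfastidious organisms, with an 18-h incubation. The value is reported as the minimum inhibitory concentration (MIC).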

Escherichia coli [2] = test: Concentration required for 90% inhibition against 60 kDa penicillin-binding protein 3 binding using [14C]-Pen G as the radioligand.
How it was run: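 Solubilized membranes from sonicated E. coli DC-0 were used. PBP binding was measured as inhibition of [14C]penicillin G binding to each PBP.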

Streptococcus pyogenes [3] = test: In vitro antibacterial activity against Streptococcus pyogenes 4; assay type: functional
How it was run: (§2)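 Broth macrodilution with serial 2-fold dilutions in cation-supplemented Mueller-Hinton broth containing 10% goat serum. The value is reported as the MIC.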

Enterobacter cloacae [4] = test: In vivo activity in murine against Enterobacter cloacae 5699 infection after sc administration.; assay type: functional
How it was run: (§3)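 Mouse protection test in CD1 Swiss albino mice (18–20 g). Mice were infected intraperitoneally with 0.5 mL of a diluted bacterial suspension, then treated within 5 min with one 1.0 mL subcutaneous dose at the dorsal base of the neck. Doses ranged from 0.05 to 250 mg/kg, with six mice per group. ED50 was calculated by the Reed–Muench method.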

Staphylococcus aureus [5] = test: In vivo activity in murine against Staphylococcus aureus Smith (MS) infection after sc administration.; assay type: functional; how it was run: as §3
Escherichia coli [6] = test: In vitro antibacterial activity against Escherichia coli 257; assay type: functional; how it was run: as §1
Citrobacter freundii = test: In vivo activity in murine against Citrobacter freundii BS#16 infection after sc administration.; assay type: functional
How it was run: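 CD1 Swiss albino mice (18–20 g) infected intraperitoneally with 0.5 mL diluted bacterial culture suspension. Single subcutaneous treatment within 5 min, 1.0 mL at dorsal base of neck, serial dilutions spanning 0.05–250 mg/kg. Six mice per treatment and control group. ED50 (50% protective dose) derived by Reed and Muench method.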

Enterobacter cloacae [7] = test: In vitro antibacterial activity against Enterobacter cloacae P99; assay type: functional; how it was run: as §1
Klebsiella pneumoniae [8] = test: In vitro antibacterial activity against Klebsiella pneumoniae A; assay type: functional; how it was run: as §1
Pseudomonas aeruginosa [9] = test: In vivo activity in murine against Pseudomonas aeruginosa 5712 infection after sc administration.; assay type: functional; details: Pseudomonas aeruginosa, sc; read-out: ED50
How it was run: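 Mouse protection test in CD1 Swiss albino mice (18–20 g) infected intraperitoneally with 0.5 mL of diluted P. aeruginosa suspension. Mice received 1.0 mL subcutaneously at the neck base within 5 min of infection and a second treatment 3 h after infection. Doses ranged from 0.05 to 250 mg/kg, with six mice per group. ED50 was calculated by the Reed–Muench method.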

Serratia marcescens = test: In vitro antibacterial activity against Serratia marcescens SM; assay type: functional; how it was run: as §1
Pseudomonas aeruginosa [10] = test: In vitro antibacterial activity against Pseudomonas aeruginosa 5712; assay type: functional; how it was run: as §1
Klebsiella pneumoniae [11] = test: In vivo activity in murine against Klebsiella pneumoniae A infection after sc administration.; assay type: functional; how it was run: as §3
Staphylococcus aureus [12] = test: In vitro antibacterial activity against Staphylococcus aureus Smith(MS); assay type: functional
How it was run: (§4)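 Staphylococci were tested by the standard agar dilution procedure using serial 2-fold dilutions of agent. The value is reported as the MIC.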

Escherichia coli [13] = test: In vivo activity in murine against Escherichia coli 257 infection after sc administration.; assay type: functional; details: Escherichia coli, sc; read-out: ED50; how it was run: as §3
Staphylococcus aureus [14] = test: In vitro antibacterial activity against Staphylococcus aureus 95(MR); assay type: functional; how it was run: as §4
Streptococcus pneumoniae = test: In vitro antibacterial activity against Streptococcus pneumoniae 6301; assay type: functional; how it was run: as §2
Streptococcus pyogenes [15] = test: In vivo activity in murine against Streptococcus pyogenes 4 infection after sc administration.; assay type: functional; how it was run: as §3

`CC(C)(O/N=C(\C(=O)N[C@@H]1C(=O)N2C(C(=O)[O-])=C(C[N+]3(C)CCN(c4c(F)cc5c(=O)c(C(=O)O)cn(CCF)c5c4F)CC3)CS[C@H]12)c1csc(N)n1)C(=O)O` gave an MIC (Escherichia coli [1]) of 0.2 µg/mL (≈ 0.239 µM), a Concentration (Escherichia coli [2]) of 0.1 µg/mL and an MIC (Streptococcus pyogenes [3]) of 0.5 µg/mL (≈ 0.597 µM). For the same molecule, the ED50 (Enterobacter cloacae [4]) was less than 5 mg/kg, the ED50 (Staphylococcus aureus [5]) was 2.6 mg/kg and the MIC (Escherichia coli [6]) was 0.25 µg/mL (≈ 0.299 µM). The ED50 (Citrobacter freundii) was 9 mg/kg, the MIC (Enterobacter cloacae [7]) was 1 µg/mL (≈ 1.19 µM) and the MIC (Klebsiella pneumoniae [8]) was 0.25 µg/mL (≈ 0.299 µM). The ED50 (Pseudomonas aeruginosa [9]) was greater than 250 mg/kg, the MIC (Serratia marcescens) was 1 µg/mL (≈ 1.19 µM) and the MIC (Pseudomonas aeruginosa [10]) was 16 µg/mL (≈ 19.1 µM). It also gave an ED50 (Klebsiella pneumoniae [11]) of 3 mg/kg, an MIC (Staphylococcus aureus [12]) of 16 µg/mL (≈ 19.1 µM) and an ED50 (Escherichia coli [13]) of 0.28 mg/kg. The MIC (Staphylococcus aureus [14]) was 8 µg/mL (≈ 9.56 µM), the MIC (Streptococcus pneumoniae) was 0.5 µg/mL (≈ 0.597 µM) and the ED50 (Streptococcus pyogenes [15]) was 54 mg/kg.
